In brackets after ≈: the same amount, converted by molar mass.
Experiments:
[1] = system: P388; assay: In vivo T/C (survival time treated/survival time control x 100) was determined against P388 leukemia cells at 20 mg/Kg; type: functional, Mus musculus
Outline: (§1)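 B6D2 F1 mice, at least five per group, were inoculated ip on day 0 with 10^6 viable P388 cells (25 mL/kg). Compounds were dissolved in distilled water and given ip (25 mL/kg) daily on days 1–4. Mortality was checked daily, with necropsy of dead animals. T/C×100 was median survival, treated versus control. Survivors beyond 50 days counted as cured and were excluded from the median.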

[2] = Cytotoxicity in the multiple tumor disk diffusion soft agar assay at the dose of 15 ug/disk against solid tumor C38.; type: functional, Mus musculus
Outline: (§2)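 Soft agar disk diffusion: bottom layer 0.8% noble agar, top layer 0.47% noble agar, both in 1:1 CMRL-Fischer medium with 11% horse serum. Top layer seeded with 5×10^3 L1210 cells or 10^6 solid tumor cells (C38, PO3). Drug applied on a dried 6-mm filter-paper disk. Incubation 7-11 days. Inhibition zone measured by inverted microscope, in units (1 unit = 30 μm).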

[3] = system: L1210; assay: Cytotoxicity in the multiple tumor disk diffusion soft agar assay at the dose of 15 ug/disk against leukemia L1210; type: functional, Mus musculus; outline: as §2
[4] = system: L1210; assay: Tested for cytotoxicity in the multiple tumor disk diffusion soft agar assay at the dose of 15 ug/disk against leukemia L1210; type: functional, Mus musculus; outline: as §2
[5] = system: P388; assay: In vitro cytotoxicity was determined against P388 leukemia cells; type: functional; conditions: Mus musculus, read-out: ID50 (the source's name)
Outline: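 P388 cells in exponential growth, RPMI 1640 with 2 mM glutamine, 10 μM 2-mercaptoethanol and 10% FCS, 5% CO2, 37 °C. Cells at 10^5 cells/mL. Drugs in distilled water added on day 0. Cells counted by Coulter counter after 96 h. ID50 (μg/mL, 50% inhibition of proliferation) estimated by regression of concentration/response data.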

[6] = Tested for cytotoxicity in the multiple tumor disk diffusion soft agar assay at the dose of 15 ug/disk against solid tumor PO3; range is 300-450; type: functional, Mus musculus; outline: as §2
[7] = system: Mus musculus; assay: Tested for medium tumor weight of treated /control animals x 100 (% T/C) for murine solid tumor model 3LL advanced stage that is subcutaneously implanted by the intravenous treatment at the dose of 2.5 mg/kg in 1-4 schedule; type: functional
[8] = system: Mus musculus; assay: In vivo total number of survivors was determined against L1210 Leukemia cells out of 8 mouse at 50 day; type: functional, Leukemia cell
Outline: (§3)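 B6D2 F1 mice, at least five per group, were inoculated ip on day 0 with 10^5 viable L1210 cells (25 mL/kg). Compounds were dissolved in distilled water and given ip (25 mL/kg) on days 1–4. Deaths were checked daily, with necropsy to separate tumor from toxic death. T/C×100 was median survival of treated over controls. Mice surviving over 50 days counted as cured and were excluded from the median.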

[9] = system: Mus musculus; assay: Tested for the change in body weight between day1 and 7 for murine solid tumor model B16 early stage that is subcutaneously implanted by the intravenous treatment at the dose of 1.25 mg/kg in 1-4 schedule; type: functional
Outline: (§4)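 sc implant of 1 mm³ tumor fragment. MA 16/C in C3H mice, B16 in C57BL/6 mice, C26 in CD2F1 mice; 10 per group. iv dosing on days 1-4 at 10 mL/kg. Mice weighed daily. Killed day 14 (C26) or day 15 (MA 16/C, B16) and tumors weighed. T/C×100 from median tumor weight, treated vs control. Body weight change taken from day 1 to 7.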

[10] = system: Mus musculus; assay: Tested for the change in body weight between day1 and 7 for murine solid tumor model MA 16/C early stage that is subcutaneously implanted by the intravenous treatment at the dose of 2.5 mg/kg in 1-4 schedule; type: functional
Outline: (§5)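 Mice given sc 1 mm³ tumor fragment: C26 in CD2F1 mice, MA 16/C in C3H mice (tumors passaged in strain of origin), 10 per group. Drug given iv days 1–4 at 10 mL/kg. Animals weighed daily and watched for toxicity. Body-weight change taken from day 1 to day 7. Killed day 14 (C26) or 15 (MA 16/C).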

[11] = system: Mus musculus; assay: Tested for the change in body weight between day1 and 14 for murine solid tumor model 3LL advanced stage that is intramuscularly implanted by the intravenous treatment at the dose of 2.5 mg/kg in 7-10 schedule
[12] = system: Mus musculus; assay: Tested for medium tumor weight of treated /control animals x 100 (% T/C) for murine solid tumor model MA 16/C early stage that is subcutaneously implanted by the intravenous treatment at the dose of 2.5 mg/kg in 1-4 schedule; type: functional; outline: as §4
[13] = system: Mus musculus; assay: Tested for medium tumor weight of treated /control animals x 100 (% T/C) for murine solid tumor model B16 early stage that is subcutaneously implanted by the intravenous treatment at the dose of 1.25 mg/kg in 1-4 schedule; type: functional; outline: as §4
[14] = system: Mus musculus; assay: Tested for the change in body weight between day1 and 7 for murine solid tumor model 3LL early stage that is intramuscularly implanted by the intravenous treatment at the dose of 2.5 mg/kg in 1-4 schedule
[15] = system: Mus musculus; assay: Tested for mean number of metastases in treated/control animals x 100 (% T/C) for murine solid tumor model 3LL early stage that is intramuscularly implanted by the intravenous treatment at the dose of 2.5 mg/kg in 1-4 schedule
[16] = system: Mus musculus; assay: Tested for medium tumor weight of treated /control animals x 100 (% T/C) for murine solid tumor model C26 early stage that is subcutaneously implanted by the intravenous treatment at the dose of 2.5 mg/kg in 1-4 schedule; type: functional; outline: as §4
[17] = system: Mus musculus; assay: Tested for the change in body weight between day1 and 7 for murine solid tumor model C26 early stage that is subcutaneously implanted by the intravenous treatment at the dose of 2.5 mg/kg in 1-4 schedule; type: functional; outline: as §5
[18] = system: L1210; assay: Tested for cytotoxicity in the multiple tumor disk diffusion soft agar assay at the dose of 15 ug/disk against leukemia L1210; range is 420-525; type: functional, Mus musculus; outline: as §2
[19] = system: P388; assay: In vivo T/C (survival time treated/survival time control x 100) was determined against P388 leukemia cells at 40 mg/Kg; type: functional, Mus musculus; outline: as §1
[20] = Tested for medium tumor weight of treated /control animals x 100 (% T/C) for murine solid tumor model B16 early stage that is subcutaneously implanted by the intravenous treatment at the dose of 5 mg/kg in 1-4 schedule; type: functional, Mus musculus; outline: as §4
[21] = system: Mus musculus; assay: Tested for the change in body weight between day1 and 7 for murine solid tumor model C26 early stage that is subcutaneously implanted by the intravenous treatment at the dose of 10 mg/kg in 1-4 schedule; type: functional; outline: as §4
[22] = system: Mus musculus; assay: Tested for medium tumor weight of treated /control animals x 100 (% T/C) for murine solid tumor model C26 early stage that is subcutaneously implanted by the intravenous treatment at the dose of 10 mg/kg in 1-4 schedule; type: functional; outline: as §4
[23] = system: Mus musculus; assay: Tested for medium tumor weight of treated /control animals x 100 (% T/C) for murine solid tumor model MA 16/C early stage that is subcutaneously implanted by the intravenous treatment at the dose of 5 mg/kg in 1-4 schedule; type: functional; outline: as §4
[24] = Tested for the change in body weight between day1 and 7 for murine solid tumor model B16 early stage that is subcutaneously implanted by the intravenous treatment at the dose of 5 mg/kg in 1-4 schedule; type: functional, Mus musculus; outline: as §4
[25] = system: Mus musculus; assay: Tested for the change in body weight between day1 and 7 for murine solid tumor model MA 16/C early stage that is subcutaneously implanted by the intravenous treatment at the dose of 5 mg/kg in 1-4 schedule; type: functional; outline: as §5
[26] = system: L1210; assay: Tested for cytotoxicity in the multiple tumor disk diffusion soft agar assay at the dose of 15 ug/disk against leukemia L1210; range is 475-600; type: functional, Mus musculus; outline: as §2
[27] = Tested for cytotoxicity in the multiple tumor disk diffusion soft agar assay at the dose of 15 ug/disk against solid tumor C38; range is 450-525; type: functional, Mus musculus; outline: as §2
[28] = Cytotoxicity in the multiple tumor disk diffusion soft agar assay at the dose of 15 ug/disk against solid tumor PO3; type: functional, Mus musculus; outline: as §2
[29] = system: P388; assay: In vivo T/C (survival time treated/survival time control x 100) was determined against P388 leukemia cells at 10 mg/Kg; type: functional, Mus musculus; outline: as §1
[30] = Tested for cytotoxicity in the multiple tumor disk diffusion soft agar assay at the dose of 15 ug/disk against solid tumor C38; U = 32 uM; type: functional, Mus musculus; outline: as §2
[31] = system: L1210; assay: Tested for cytotoxicity in the multiple tumor disk diffusion soft agar assay at the dose of 15 ug/disk against leukemia L1210; U = 32 uM; type: functional, Mus musculus; outline: as §2
[32] = Tested for cytotoxicity in the multiple tumor disk diffusion soft agar assay at the dose of 15 ug/disk against solid tumor PO3; range is 430-480; type: functional, Mus musculus
[33] = system: L1210; assay: In vivo T/C (survival time treated/survival time control x 100) was determined against L1210 leukemia cells at 40 mg/Kg; type: functional, Mus musculus; outline: as §3

Structure (SMILES): Cc1c[nH]c(NCCCN(C)C)c2c3ccc4c(O)cccc4c3nc1-2
- T/C x100 [1]: 169
- Cytotoxicity [2]: 400 U
- Cytotoxicity [3]: 450 U
- Cytotoxicity [4]: 500 U
- IC50 [5]: 0.05 µg/mL (≈ 0.143 µM)
- Cytotoxicity [6]: 300 U

Structure (SMILES): CCN(CC)CCCNc1nccc2c(C)c3[nH]c4ccc(OC)cc4c3c(C)c12 [RETELLIPTINE]
- T/C [7]: 40%
- Survivors [8]: 3
- Change in weight [9]: 1 g
- Change in weight [10]: -2.2 g
- Change in weight [11]: 0 g
- T/C [12]: 4%
- T/C [13]: 26%
- Change in weight [14]: -1.4 g
- T/C [15]: 0%
- T/C [16]: 0%
- Change in weight [17]: -2.1 g

Structure (SMILES): CCN(CC)CCCNc1ncc(C)c2[nH]c3ccc4ccccc4c3c12
- Cytotoxicity [18]: 420 U
- Cytotoxicity [2]: 525 U
- T/C x100 [19]: 149
- IC50 [5]: 0.18 µg/mL (≈ 0.499 µM)

Structure (SMILES): CCN(CC)CCCNc1nccc2c(C)c3[nH]c4ccncc4c3cc12 [PAZELLIPTINE]
- T/C [20]: 10%
- Change in weight [21]: -1.5 g
- T/C [22]: 10%
- T/C [23]: 45%
- Change in weight [24]: -0.5 g
- Change in weight [25]: -1.5 g

Structure (SMILES): Cc1cnc(NCCCN(C)C)c2c3c4ccccc4ccc3n(C)c12
- Cytotoxicity [26]: 475 U
- Cytotoxicity [27]: 450 U
- Cytotoxicity [3]: 425 U
- Cytotoxicity [28]: 550 U
- T/C x100 [19]: 164
- IC50 [5]: 0.05 µg/mL (≈ 0.144 µM)

Structure (SMILES): CCN(CC)CCCNc1ncc(C)c2c1c1ccc3c(O)cccc3c1n2C
- T/C x100 [29]: 160
- Cytotoxicity [30]: 730 U
- Cytotoxicity [4]: 450 U
- IC50 [5]: 0.05 µg/mL (≈ 0.128 µM)
- Cytotoxicity [31]: 500 U
- Cytotoxicity [32]: 430 U

Structure (SMILES): CCN(CC)CCCNc1[nH]cc(C)c2nc3ccc4cc(OC)ccc4c3c1-2
- T/C x100 [19]: 189
- IC50 [5]: 1 µg/mL (≈ 2.56 µM)
- T/C x100 [33]: 112
